Source: ChEMBL document CHEMBL2057149 (J Med Chem, 2012)
Activity calls are given as the source filed them. The rule behind the calls is not given here.

Key:
HUVEC [1] = assay: Antiangiogenic activity in FGF2-stimulated HUVEC cells after 72 hrs by CellTiter assay; type: functional, cell-based; details: Homo sapiens
HUVEC [2] = assay: Antiangiogenic activity in FGF1-stimulated HUVEC cells after 72 hrs by CellTiter assay; type: functional, cell-based; details: Homo sapiens
HMVEC [3] = assay: Antiangiogenic activity in FGF1-stimulated HMVEC cells after 72 hrs by CellTiter assay; type: functional, cell-based; details: Homo sapiens
HMVEC [4] = assay: Antiangiogenic activity in FGF2-stimulated HMVEC cells after 72 hrs by CellTiter assay; type: functional, cell-based; details: Homo sapiens
HUVEC [5] = assay: Antiangiogenic activity in VEGF-stimulated HUVEC cells after 72 hrs by CellTiter assay; type: functional, cell-based; details: Homo sapiens
[6] = molecular target: Fibroblast growth factor 2 (Homo sapiens, UniProt P09038); assay: Binding affinity to FGF-2 by surface plasmon resonance assay
In short: (§1)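 Solution-affinity SPR on heparin-coated CM4 chips. FGF-1 measured in HBS-EP (10 mM HEPES pH 7.4, 150 mM NaCl, 3.0 mM EDTA, 0.005% polysorbate 20); FGF-2 measured in HBS-EP with 300 mM NaCl. Kd is the average of at least duplicate measurements ± SD.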

Plasma [7] = assay: Anticoagulant activity in pooled human plasma assessed as prolongation of the recalcification time at 0.1 mg/ml by Heptest assay; type: ADME, cell-free
In short: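 Heptest clotting time in pooled normal human plasma; normal range 13–20 s. Values are the mean of two determinations.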

[8] = molecular target: Fibroblast growth factor 1 (Homo sapiens, UniProt P05230); assay: Binding affinity to FGF-1 by surface plasmon resonance assay; in short: as §1
[9] = molecular target: Vascular endothelial growth factor A (Homo sapiens) (UniProt P15692); assay: Binding affinity to VEGF by surface plasmon resonance assay
HMVEC [10] = assay: Antiangiogenic activity in VEGF-stimulated HMVEC cells after 72 hrs by CellTiter assay; type: functional, cell-based; details: Homo sapiens
Heparanase = molecular target: T1, Heparanase (Homo sapiens, UniProt Q9Y251); assay: Inhibition of human recombinant heparanase after 2 to 24 hrs by WST1 dye based fondaparinux assay
T1 sequence (Q9Y251 whole entry): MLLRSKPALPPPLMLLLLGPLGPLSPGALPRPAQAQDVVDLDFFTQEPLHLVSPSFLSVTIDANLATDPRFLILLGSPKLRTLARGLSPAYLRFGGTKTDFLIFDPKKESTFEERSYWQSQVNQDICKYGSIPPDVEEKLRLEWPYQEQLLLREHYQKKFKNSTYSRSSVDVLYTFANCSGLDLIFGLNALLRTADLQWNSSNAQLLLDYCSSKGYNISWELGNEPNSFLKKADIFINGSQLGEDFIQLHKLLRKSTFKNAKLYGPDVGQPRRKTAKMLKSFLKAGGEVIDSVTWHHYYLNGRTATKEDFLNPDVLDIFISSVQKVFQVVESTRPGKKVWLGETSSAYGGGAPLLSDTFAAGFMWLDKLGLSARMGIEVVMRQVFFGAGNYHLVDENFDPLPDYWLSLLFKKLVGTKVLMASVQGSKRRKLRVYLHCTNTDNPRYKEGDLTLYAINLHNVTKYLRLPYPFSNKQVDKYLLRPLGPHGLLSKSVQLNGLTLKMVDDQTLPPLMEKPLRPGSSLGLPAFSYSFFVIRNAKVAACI

Plasma [11] = assay: Anticoagulant activity in pooled human plasma assessed as activated partial thromboplastin time at 0.1 mg/ml; type: ADME, cell-free
In short: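 APTT of pooled normal human plasma measured with compound at 0–100 μg/mL in PBS on a ball coagulameter, using unfractionated heparin as the reference. Normal range 26–36 s; coefficient of variation 2% at 36 s and 5–7% at 90 s or above. Values are the mean of two determinations.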

Fibroblast growth factor 2, sequence (P09038 143-288 limits assumed): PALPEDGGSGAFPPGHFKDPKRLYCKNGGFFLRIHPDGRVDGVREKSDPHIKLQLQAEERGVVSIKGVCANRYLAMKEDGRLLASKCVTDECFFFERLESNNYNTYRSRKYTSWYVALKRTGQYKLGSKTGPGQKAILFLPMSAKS
Fibroblast growth factor 1, sequence (P05230 whole entry): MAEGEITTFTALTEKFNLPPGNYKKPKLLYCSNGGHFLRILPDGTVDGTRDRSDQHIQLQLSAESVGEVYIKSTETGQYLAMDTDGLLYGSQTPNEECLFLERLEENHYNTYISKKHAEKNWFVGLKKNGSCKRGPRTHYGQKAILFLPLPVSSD

Row | Compound | IC50 (HUVEC [1]) [nM] | IC50 (HUVEC [2]) [nM] | Activity (HMVEC [3]) | Activity (HMVEC [4]) | IC50 (HUVEC [5]) [nM] | Kd [6] [nM] | Time (Plasma [7]) [s] | Kd [8] [nM] | Kd [9] [nM] | Activity (HMVEC [10]) | Ki (Heparanase) [nM] | APTT (Plasma [11]) [s]
1 | CC(C)CCC[C@@H](C)[C@H]1CC[C@H]2[C@@H]3CC[C@H]4C[C@@H](OCc5cn([C@@H]6O[C@H](COS(=O)(=O)[O-])[C@@H](O[C@@H]7O[C@H](COS(=O)(=O)[O-])[C@H](OS(=O)(=O)[O-])[C@H](OS(=O)(=O)[O-])[C@H]7OS(=O)(=O)[O-])[C@H](OS(=O)(=O)[O-])[C@H]6OS(=O)(=O)[O-])nn5)CC[C@]4(C)[C@H]3CC[C@]12C.[Na+].[Na+].[Na+].[Na+].[Na+].[Na+].[Na+] | 2430 | 2700 | Active | Active | 2620 | 1800 | 25.3 | 610 | 1600 | Active | 30 | 39.6
2 | CC(C)CCC[C@@H](C)[C@H]1CC[C@H]2[C@@H]3CC[C@H]4C[C@@H](OCc5cn([C@@H]6O[C@H](COS(=O)(=O)[O-])[C@@H](O[C@H]7O[C@H](COS(=O)(=O)[O-])[C@@H](O[C@H]8O[C@H](COS(=O)(=O)[O-])[C@@H](OS(=O)(=O)[O-])[C@H](OS(=O)(=O)[O-])[C@H]8OS(=O)(=O)[O-])[C@H](OS(=O)(=O)[O-])[C@H]7OS(=O)(=O)[O-])[C@H](OS(=O)(=O)[O-])[C@H]6OS(=O)(=O)[O-])nn5)CC[C@]4(C)[C@H]3CC[C@]12C.[Na+].[Na+].[Na+].[Na+].[Na+].[Na+].[Na+].[Na+].[Na+].[Na+] | 1200 | 2100 | Active | Active | 1800 | 610 | 30.2 | 50 | 790 | Active | 16 | 61.2
3 | CC(C)CCC[C@@H](C)[C@H]1CC[C@H]2[C@@H]3CC[C@H]4C[C@@H](O[C@H]5O[C@H](COS(=O)(=O)[O-])[C@@H](OS(=O)(=O)[O-])[C@H](O[C@H]6O[C@H](COS(=O)(=O)[O-])[C@@H](OS(=O)(=O)[O-])[C@H](O[C@H]7O[C@H](COS(=O)(=O)[O-])[C@@H](OS(=O)(=O)[O-])[C@H](OS(=O)(=O)[O-])[C@@H]7OS(=O)(=O)[O-])[C@@H]6OS(=O)(=O)[O-])[C@@H]5OS(=O)(=O)[O-])CC[C@]4(C)[C@H]3CC[C@]12C.[Na+].[Na+].[Na+].[Na+].[Na+].[Na+].[Na+].[Na+].[Na+].[Na+] | 1800 | 2500 | Active | Active | 1700 | 490 | 24.2 | 16 | 90 | Active | 10.5 | 58.5
4 | CC(C)CCC[C@@H](C)[C@H]1CC[C@H]2[C@@H]3CC[C@H]4C[C@@H](OCc5cn(CCCO[C@H]6O[C@H](COS(=O)(=O)[O-])[C@@H](OS(=O)(=O)[O-])[C@H](OS(=O)(=O)[O-])[C@@H]6O[C@H]6O[C@H](COS(=O)(=O)[O-])[C@@H](OS(=O)(=O)[O-])[C@H](O[C@H]7O[C@H](COS(=O)(=O)[O-])[C@@H](OS(=O)(=O)[O-])[C@H](OS(=O)(=O)[O-])[C@@H]7OS(=O)(=O)[O-])[C@@H]6OS(=O)(=O)[O-])nn5)CC[C@]4(C)[C@H]3CC[C@]12C.[Na+].[Na+].[Na+].[Na+].[Na+].[Na+].[Na+].[Na+].[Na+].[Na+] | 1700 | 3800 | Active | Active | 2100 | 480 | 33.1 | 22.6 | 460 | Active | 8.5 | 73.3
5 | CC(C)CCC[C@@H](C)[C@H]1CC[C@H]2[C@@H]3CC[C@H]4C[C@@H](O[C@@H]5O[C@H](COS(=O)(=O)[O-])[C@@H](O[C@H]6O[C@H](COS(=O)(=O)[O-])[C@@H](O[C@H]7O[C@H](COS(=O)(=O)[O-])[C@@H](OS(=O)(=O)[O-])[C@H](OS(=O)(=O)[O-])[C@H]7OS(=O)(=O)[O-])[C@H](OS(=O)(=O)[O-])[C@H]6OS(=O)(=O)[O-])[C@H](OS(=O)(=O)[O-])[C@H]5OS(=O)(=O)[O-])CC[C@]4(C)[C@H]3CC[C@]12C.[Na+].[Na+].[Na+].[Na+].[Na+].[Na+].[Na+].[Na+].[Na+].[Na+] | 2300 | 2500 | Active | Active | 1600 | 547 | 29.2 | 24.8 | 190 | Active | 9.1 | 51.6
6 | CC(C)CCC[C@@H](C)[C@H]1CC[C@H]2[C@@H]3CC[C@H]4C[C@@H](O[C@H]5O[C@H](COS(=O)(=O)[O-])[C@@H](OS(=O)(=O)[O-])[C@H](OS(=O)(=O)[O-])[C@@H]5O[C@H]5O[C@H](COS(=O)(=O)[O-])[C@@H](OS(=O)(=O)[O-])[C@H](O[C@H]6O[C@H](COS(=O)(=O)[O-])[C@@H](OS(=O)(=O)[O-])[C@H](OS(=O)(=O)[O-])[C@@H]6OS(=O)(=O)[O-])[C@@H]5OS(=O)(=O)[O-])CC[C@]4(C)[C@H]3CC[C@]12C.[Na+].[Na+].[Na+].[Na+].[Na+].[Na+].[Na+].[Na+].[Na+].[Na+] | 2270 | 4400 | Active | Active | 1000 | 631 | 27.3 | 18.5 | 319 | Active | 6.4 | 50.7
7 | CC(C)CCC[C@@H](C)[C@H]1CC[C@H]2[C@@H]3CC[C@H]4C[C@@H](OCc5cn(CCCO[C@H]6O[C@H](COS(=O)(=O)[O-])[C@@H](OS(=O)(=O)[O-])[C@H](OS(=O)(=O)[O-])[C@@H]6O[C@H]6O[C@H](COS(=O)(=O)[O-])[C@@H](OS(=O)(=O)[O-])[C@H](O[C@H]7O[C@H](COS(=O)(=O)[O-])[C@@H](OS(=O)(=O)[O-])[C@H](O[C@H]8O[C@H](COS(=O)(=O)[O-])[C@@H](OS(=O)(=O)[O-])[C@H](O[C@H]9O[C@H](COS(=O)(=O)[O-])[C@@H](OS(=O)(=O)[O-])[C@H](OS(=O)(=O)[O-])[C@@H]9OS(=O)(=O)[O-])[C@@H]8OS(=O)(=O)[O-])[C@@H]7OS(=O)(=O)[O-])[C@@H]6OS(=O)(=O)[O-])nn5)CC[C@]4(C)[C@H]3CC[C@]12C.[Na+].[Na+].[Na+].[Na+].[Na+].[Na+].[Na+].[Na+].[Na+].[Na+].[Na+].[Na+].[Na+].[Na+].[Na+].[Na+] | 390 | 990 | Active | Active | 220 | 39 | 29.6 | 0.24 | 1.04 | Active | 5.5 | 63.3
8 | CC(C)CCC[C@@H](C)[C@H]1CC[C@H]2[C@@H]3CC[C@H]4C[C@@H](O[C@@H]5O[C@H](COS(=O)(=O)[O-])[C@@H](O[C@@H]6O[C@H](COS(=O)(=O)[O-])[C@@H](OS(=O)(=O)[O-])[C@H](OS(=O)(=O)[O-])[C@H]6OS(=O)(=O)[O-])[C@H](OS(=O)(=O)[O-])[C@H]5OS(=O)(=O)[O-])CC[C@]4(C)[C@H]3CC[C@]12C.[Na+].[Na+].[Na+].[Na+].[Na+].[Na+].[Na+] | 5600 | 6000 | Active | Active | 5600 | 2000 | 25.3 | 870 | 1350 | Active | – | 38.8
